Laboratory results reported in ChEMBL document CHEMBL1221386, “Synthesis and pharmacological evaluation of 3-aryl-3-azolylpropan-1-amines as selective triple serotonin/norepinephrine/dopamine reuptake inhibitors” (Bioorg Med Chem Lett, 2010).

Tests used:
[1] = Half life in rat at 10 mg/kg, po; assay type: ADME, organism-based; parameters: dose 10 mg/kg, route oral; conditions: in vivo
Mus musculus [2] = assay: Antidepressant activity in po dosed mouse assessed as reduction of mobility time by forced swimming test; assay type: functional
Procedure, shortened: (§1)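 Mouse forced swimming test with oral dosing. Read-out is immobility time, expressed as % reduction of immobility. Minimal effective dose is the lowest dose with p <0.05. ED50 is given with 95% confidence limits. Doses are in mg/kg.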

Mus musculus [3] = assay: Antidepressant activity in mouse assessed as reduction of mobility time by forced swimming test at 10 mg/kg, po; assay type: functional; parameters: scale not given: the % may be the effect or the level left; procedure, shortened: as §1
Mus musculus [4] = assay: Antidepressant activity in mouse assessed as reduction of mobility time at 3 mg/kg, po by tail suspension test; assay type: functional; parameters: scale not given: the % may be the effect or the level left
Procedure, shortened: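 Mouse tail suspension test run as an oral dose–response. Read-out is percent reduction of immobility time; minimal effective dose taken at p<0.05.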

[5] = Volume of distribution at steady state in rat at 10 mg/kg, iv; assay type: ADME, organism-based; parameters: dose 10 mg/kg, route intravenous; conditions: in vivo, read-out: Vdss
[6] = target: Sodium-dependent noradrenaline transporter (Homo sapiens, UniProt P23975); assay: Inhibition of norepinephrine reuptake at human NET expressed in MDCK cells; assay type: cell-based
[7] = Half life in human liver microsomes; assay type: ADME, Microsome
Procedure, shortened: (§2)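 Metabolic stability in human or rat liver microsomes. Half-lives measurable up to 60 min.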

Cytochrome P450 2D6 = Cytochrome P450 2D6 (Homo sapiens, UniProt P10635); assay: Inhibition of CYP2D6; assay type: ADME
Mus musculus [8] = assay: Potentiation of […]-induced serotonin syndrome like behavior in mouse at 30 mg/kg, po; assay type: functional
Procedure, shortened: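 Mice, oral dosing. For serotonin potentiation, 5-hydroxytryptophan (5-HTP, serotonin precursor) is given to induce serotonin syndrome-like head twitch/stereotypy counts. Response is expressed as % potentiation relative to control group (0%). Minimal effective dose is the lowest dose reaching p <0.05. Doses are in mg/kg.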

Mus musculus [9] = assay: Antidepressant activity in po dosed mouse assessed as reduction of mobility time by tail suspension test; assay type: functional; conditions: read-out: MED
Procedure, shortened: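 Mouse tail suspension test with oral dose–response. Read-out is immobility time, reported as % reduction of immobility. Minimal effective dose is the lowest dose giving p <0.05. Doses are in mg/kg.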

[10] = Half life in rat liver microsomes; assay type: ADME, Microsome; procedure, shortened: as §2
[11] = Cmax in rat at 10 mg/kg, po; assay type: ADME, organism-based; parameters: dose 10 mg/kg, route oral; conditions: in vivo
Mus musculus [12] = assay: Antidepressant activity in mouse assessed as change in locomotion at 150 mg/kg, po; assay type: functional
Procedure, shortened: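 Spontaneous locomotor activity in mice measured 1 h after oral dosing. Expressed relative to the control group set at 100%.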

[13] = Cmax in rat at 10 mg/kg, iv; assay type: ADME, organism-based; parameters: dose 10 mg/kg, route intravenous; conditions: in vivo
[14] = Inhibition of alpha1 adrenergic receptor at 10 uM
[15] = AUC in rat at 10 mg/kg, po; assay type: ADME, organism-based; parameters: dose 10 mg/kg, route oral; conditions: plasma

Chain of Sodium-dependent noradrenaline transporter (P23975 whole entry): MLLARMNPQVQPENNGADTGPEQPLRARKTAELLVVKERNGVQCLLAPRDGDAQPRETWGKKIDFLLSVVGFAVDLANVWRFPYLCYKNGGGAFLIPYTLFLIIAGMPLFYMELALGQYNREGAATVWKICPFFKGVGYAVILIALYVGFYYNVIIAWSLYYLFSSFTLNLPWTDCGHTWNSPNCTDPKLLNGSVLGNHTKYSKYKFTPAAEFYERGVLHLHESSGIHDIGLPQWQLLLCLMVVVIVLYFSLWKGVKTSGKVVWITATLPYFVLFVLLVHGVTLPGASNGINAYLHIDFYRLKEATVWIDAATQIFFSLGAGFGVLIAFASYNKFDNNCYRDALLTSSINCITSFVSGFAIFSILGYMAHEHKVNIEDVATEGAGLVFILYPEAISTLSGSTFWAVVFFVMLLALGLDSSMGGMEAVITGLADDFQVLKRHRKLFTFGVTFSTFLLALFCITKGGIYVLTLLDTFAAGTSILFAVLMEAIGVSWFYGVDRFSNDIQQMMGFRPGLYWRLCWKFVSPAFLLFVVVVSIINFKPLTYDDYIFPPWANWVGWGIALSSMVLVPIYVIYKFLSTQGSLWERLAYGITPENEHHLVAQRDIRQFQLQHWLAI
Chain of Cytochrome P450 2D6 (P10635 whole entry): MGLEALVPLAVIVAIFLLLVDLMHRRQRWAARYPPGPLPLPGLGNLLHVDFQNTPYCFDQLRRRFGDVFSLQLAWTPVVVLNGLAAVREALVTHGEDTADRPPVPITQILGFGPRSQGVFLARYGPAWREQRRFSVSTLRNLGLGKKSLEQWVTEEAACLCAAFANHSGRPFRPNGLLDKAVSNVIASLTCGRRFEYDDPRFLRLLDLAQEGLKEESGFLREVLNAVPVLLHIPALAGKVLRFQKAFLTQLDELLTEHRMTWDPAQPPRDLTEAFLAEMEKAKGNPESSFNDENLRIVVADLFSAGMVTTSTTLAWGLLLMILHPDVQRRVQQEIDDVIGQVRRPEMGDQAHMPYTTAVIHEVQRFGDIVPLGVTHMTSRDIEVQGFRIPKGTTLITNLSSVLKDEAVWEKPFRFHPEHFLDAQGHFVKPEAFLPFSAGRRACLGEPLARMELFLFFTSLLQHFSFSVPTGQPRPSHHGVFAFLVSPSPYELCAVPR

- half-life [1]: 5.48 h
- Vd [5]: 6.8 L/kg
- IC50 [6]: 0.0198 µM
- half-life [7]: > 1 h
- IC50 (Cytochrome P450 2D6): 6.9 µM
- half-life [10]: 0.933 h
- Cmax [11]: 334 ng/mL
- Cmax [13]: 3830 ng/mL
- inhibition [14]: < 20%
- AUC [15]: 1280 ng·h/mL
Compound: CNCC[C@@H](c1ccc(Cl)c(Cl)c1)n1nnc(C)n1
- ED50 (Mus musculus [2]): 22.2 mg/kg
- minimal effective dose (Mus musculus [2]; read-out: MED): 10 mg/kg
- Activity (Mus musculus [3]): 14.9%
- Activity (Mus musculus [4]): 59.6%
- Activity (Mus musculus [8]): 158%
- minimal effective dose (Mus musculus [9]): 3 mg/kg
- Activity (Mus musculus [12]): 134%
